Source: ChEMBL document CHEMBL1127411, “Chemical and biological evaluation of hydrolysis products of cyclophosphamide” (J Med Chem, 1994)
The source made the active and inactive calls. The calls are words filed in the database; no cut-off is given here.

Experiments:
[1] = Lethal dose was evaluated after single intraperitoneal injection in mice; format: toxicity, organism-based; conditions: mouse, in vivo, ip
Outline: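 Male CD2F1 mice, 6–8 weeks old, two per dose group, single ip injection. Observed 28 days for lethality and clinical signs of toxicity; approximate LD₅₀ estimated from deaths.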

[2] = Antitumor efficacy evaluated after single intraperitoneal dose of 215 mg/kg; NE = No effect; format: functional, organism-based; parameters: dose 215 mg/kg
Outline: (§1)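 Male CD2F1 mice, six per group, inoculated ip with 10⁶ freshly harvested P388 cells in 0.2 mL phosphate-buffered saline. Test substance given ip either once on day 1 or daily on days 1–4; controls received solvent. Median survival time recorded per group; increase of life span expressed as percentage of control.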

[3] = Antitumor efficacy evaluated after single intraperitoneal dose of 68.1 mg/kg on consecutive days; NE = No effect; format: functional, organism-based; parameters: dose 68.1 mg/kg; outline: as §1
[4] = Antitumor efficacy evaluated after single dose of 316 mg/kg; NE = No effect; format: functional, organism-based; parameters: dose 316 mg/kg; outline: as §1
[5] = Antitumor efficacy evaluated after fractionated dose of 4*100 mg/kg; NE = No effect; format: functional, organism-based; outline: as §1
[6] = The half life at a pH 1.2; conditions: buffer
[7] = The half life at a physiological pH

## O=P(O)(O)OCCCNCCNCCCl
[1]
  LD50: 700 mg/kg
[2]
  Efficacy: inactive
[3]
  Efficacy: inactive

## NCCCOP(=O)(O)O
[1]
  LD50: 1000 mg/kg

## O=P1(O)OCCCNCCN1CCCl
[1]
  LD50: 1000 mg/kg
[4]
  Efficacy: inactive
[5]
  Efficacy: inactive

## O=P1(N(CCCl)CCCl)NCCCO1 (stereo not given) [CYCLOPHOSPHAMIDE ANHYDROUS]
[1]
  LD50: 620 mg/kg
[6]
  half-life: 33.6 h
[7]
  half-life: 158 h
